Experimental data pooled from the literature.
Protocols differ between the studies behind these lines.
MAL12: Alpha-glucosidase MAL12 (MAL12, Saccharomyces cerevisiae S288c, UniProt P53341)
ADRA1A I178V/M292L: Alpha-1A adrenergic receptor (ADRA1A, Homo sapiens, UniProt P35348, I178V/M292L)

C[C@@H]1O[C@@H](O[C@H]2[C@H](O[C@H]3CC[C@@]4(C)[C@@H](CC[C@]5(C)[C@@H]4CC=C4[C@@H]6CC(C)(C)CC[C@]6(C(=O)O)CC[C@]45C)[C@]3(C)CO)OC[C@H](O)[C@@H]2O)[C@H](O)[C@H](O)[C@H]1O
IC50 (MAL12; enzyme activity, inhibitor): 0.6 µM

COc1cc(C(c2c(O)c3ccccc3oc2=O)c2c(O)c3ccccc3oc2=O)ccc1OCc1cn(CC(=O)Nc2cccc(Cl)c2)nn1
IC50 (MAL12; enzyme activity, inhibitor, absorbance): 85.4 µM

NC(=S)N/N=C/c1cc2ccccc2nc1SCc1cn(CC(=O)Nc2ccc(O)cc2)nn1
IC50 (MAL12; enzyme activity, inhibitor): 311 µM

CCOC(=O)[C@H]1O[C@@H]1C(=O)N[C@@H](CC(C)C)C(=O)NCCC(C)C
IC50 (Cathepsin S (CTSS, Homo sapiens, UniProt P25774); enzyme activity, inhibitor, fluorescence): 19.1 µM

COc1cc(C(c2c(O)c3ccccc3oc2=O)c2c(O)c3ccccc3oc2=O)ccc1OCc1cn(CC(=O)Nc2ccc([N+](=O)[O-])cc2)nn1
IC50 (MAL12; enzyme activity, inhibitor, absorbance): 12.2 µM

Cn1c(=O)c2c(ncn2C)n(C)c1=O
IC50 (Solute carrier family 22 member 6 (SLC22A6, Homo sapiens, UniProt Q4U2R8); transporter uptake, inhibitor, radiometric; oocytes): 155 µM

C[C@@H]1O[C@@H](O[C@H]2[C@H](O)[C@@H](O)[C@H](OC[C@H]3O[C@@H](OC(=O)[C@]45CCC(C)(C)C[C@H]4C4=CC[C@@H]6[C@@]7(C)CC[C@H](O[C@@H]8OC[C@H](O)[C@H](O)[C@H]8O[C@@H]8O[C@H](CO)[C@@H](O)[C@H](O)[C@H]8O)C(C)(C)[C@@H]7CC[C@@]6(C)[C@]4(C)CC5)[C@H](O)[C@@H](O)[C@@H]3O)O[C@@H]2CO)[C@H](O)[C@H](O)[C@H]1O
IC50 (MAL12; enzyme activity, inhibitor): 0.61 µM

Cc1ccc2oc(=O)cc(NCCO)c2c1
IC50 (ADRA1A I178V/M292L; calcium signal, antagonist): 324 µM

COc1cc(C(c2c(O)c3ccccc3oc2=O)c2c(O)c3ccccc3oc2=O)ccc1OCc1cn(CC(=O)Nc2ccc(C)cc2C)nn1
IC50 (MAL12; enzyme activity, inhibitor, absorbance): 20.2 µM

NC(=S)N/N=C/c1cc2ccccc2nc1SCc1cn(CC(=O)Nc2ccc([N+](=O)[O-])cc2)nn1
IC50 (MAL12; enzyme activity, inhibitor): 559 µM

Cc1ccc2[nH]c(=O)c(CNC3CCCCC3)cc2c1
IC50 (ADRA1A I178V/M292L; calcium signal, antagonist): 1.62 µM

Cc1cccc(C)c1NC(=O)Cn1cc(CSc2nc3ccccc3cc2/C=N/NC(N)=S)nn1
IC50 (MAL12; enzyme activity, inhibitor): 150 µM

CC1(CN)CCN(c2cnc3c(Sc4ccncc4Cl)n[nH]c3n2)CC1
IC50 (Tyrosine-protein phosphatase non-receptor type 1 (PTPN1, Homo sapiens, UniProt P18031); enzyme activity, inhibitor): > 100 µM

NC(=S)N/N=C/c1cc2ccccc2nc1SCc1cn(CC(=O)Nc2ccc(Br)cc2)nn1
IC50 (MAL12; enzyme activity, inhibitor): 434 µM

C[C@@H]1O[C@@H](O[C@H]2[C@H](O[C@H]3CC[C@]4(C)[C@H]5CC=C6[C@@H]7CC(C)(C)CC[C@]7(C(=O)O[C@@H]7O[C@H](CO[C@@H]8O[C@H](CO)[C@@H](O[C@@H]9O[C@@H](C)[C@H](O)[C@@H](O)[C@H]9O)[C@H](O)[C@H]8O)[C@@H](O)[C@H](O)[C@H]7O)CC[C@@]6(C)[C@]5(C)CC[C@H]4C3(C)C)OC[C@H](O)[C@@H]2O)[C@H](O)[C@H](O)[C@H]1O
IC50 (MAL12; enzyme activity, inhibitor): 0.47 µM
